Experimental data as given in publication PMC7105043 (Journal of the Chinese Medical Association, 2017).
In brackets after ≈: the same amount, converted by molar mass.

How the values were obtained:
XTT cytotoxicity assay = format: cell-based, human; settings: dog, MDCK cells
How it was run: (§1)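 Test compound serially diluted in complete MEM (10% heat-inactivated FBS) and added to A549 cells seeded at 1 × 10^4 cells/well and pre-incubated 24 h. Cells exposed 3 days at 35 °C, 5% CO2, then XTT reagent for 4 h. Absorbance read at 450 nm, reference 620 nm. Viability relative to untreated control (100%). Triplicate wells, at least three independent runs.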

[1] = system: pandemic influenza A (H1N1) virus; format: cell-based
[2] = system: pandemic influenza A (H1N1) virus; format: cell-based; remark: listed apart in the source
[3] = system: pandemic influenza A (H1N1) virus (A/California/07/2009); experiment: microbe, parasite or virus in culture; format: cell-based
[4] = system: pandemic influenza A (H1N1) virus; format: cell-based; remark: listed apart in the source
A549 cells = experiment: XTT cytotoxicity assay; format: cell-based, human; settings: XTT, 3 days; method says A549 cells, Table 1 says MDCK cells
How it was run: as §1

[5] = ref 25 (Theisen et al); cited from earlier work
[6] = system: H1N1 A/Puerto Rico/8/34-NS116-GFP; settings: ref 25 (Theisen et al); cited from earlier work

SMILES | CC50 at 3 days (XTT cytotoxicity assay) [µg/mL] | protective effect against virus infection (cell viability) [1] | green fluorescence (viral glycoprotein foci) [2] | inhibition of viral RNA synthesis (qRT-PCR) [4] | other results
O=c1c(O)c(-c2ccc(O)c(O)c2)oc2cc(O)cc(O)c12 [quercetin hydrate] | > 100 |  |  |  | 
O=c1c(O)c(-c2ccc(O)cc2)oc2cc(O)cc(O)c12 [kaempferol] | > 100 |  |  |  | 
O.Oc1cc(O)c2c(c1)O[C@H](c1ccc(O)c(O)c1)[C@@H](O)C2 [catechin] |  | protective effects | decreased in a dose-dependent manner | significant inhibition | EC50 (XTT viability of infected cells, Fig. 1) [1]: 10 to 25 µg/mL; Plaque inhibition (EC50) [3]: 18.4 ± 0.7 µg/mL; reduction of viral production (plaque assay) ([3]; 25 μg/mL): approximately 50%; XTT cytoxicity (CC50) (A549 cells): >100 µg/mL
O=C(O)c1cc(O)c(O)c(O)c1 [gallic acid] | 22.1 ± 0.6 (≈ 130 µM) | protective effects | decreased in a dose-dependent manner | significant inhibition | reduction of viral production (plaque assay) ([3]; 2.5 μg/mL): approximately 50%; EC50 ([3]; Influenza A virus, H1N1, 72 h, read-out: Plaque inhibition (EC50)): 2.6 ± 0.07 µg/mL (≈ 15.3 µM); CC50 [5]: 770 µM; EC50 [6]: 50.8 µM
C[C@@H]1O[C@@H](OC[C@H]2O[C@@H](Oc3c(-c4ccc(O)c(O)c4)oc4cc(O)cc(O)c4c3=O)[C@H](O)[C@@H](O)[C@@H]2O)[C@H](O)[C@H](O)[C@H]1O [rutintrihydrate, rutin trihydrate] | > 100 |  |  |  | 
